# Assay results taken from ChEMBL document CHEMBL3997809, “Design and synthesis of a new series of 3,5-disubstituted isoxazoles active against Trypanosoma cruzi and Leishmania amazonensis” (Eur J Med Chem, 2017).
# Active and inactive are the calls of the source. No cut-off for these calls is given here.
# How the values were obtained:
# [1] = Cytotoxicity against human THP1 cells assessed as reduction in cell viability after 72 hrs by MTT assay; assay type: cell-based; conditions: THP-1 cells
# In short: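 PMA-differentiated THP-1 cells exposed to serial dilutions from 15.6 to 500 µM for 72 h at 37 °C, 5% CO2. Viability by MTT reduction to formazan, dissolved in DMSO, OD 540 nm. Gives CC50.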
# [2] = Selectivity index, ratio of CC50 for human THP1 cells to IC50 for Trypanosoma cruzi Tulahuen amastigote forms infected in human THP1 cells; assay type: toxicity, cell-based; conditions: read-out: Ratio CC50/IC50
# In short: (§1)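 Ratio of CC50 from the 72 h MTT assay in PMA-differentiated THP-1 cells to IC50 against intracellular amastigotes in THP-1 cells measured by CPRG read-out after 48 h.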
# Leishmania amazonensis [3] = assay: Growth inhibition of Leishmania amazonensis MHOM/BR/77/LTB0016 amastigote forms expressing beta-galactosidase infected in human THP1 cells at 100 uM after 48 hrs relative to control; assay type: functional; conditions: for inhibition of growth at 100 µM: MHOM/BR/77/LTB0016, THP-1, 48 h, read-out: GI
# In short: (§2)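 THP-1 cells seeded at 4.0 × 10^4 cells/well and differentiated with PMA 100 ng/ml for 72 h. Promastigotes (4-day culture) opsonized 1 h at 34 °C in RPMI-1640 with 10% heat-inactivated human B+ serum. Infection at 10:1 parasite/cell for 3 h at 34 °C, washed, then 24 h for amastigote transformation. Compound treatment in triplicate for 48 h at 34 °C. Read-out: CPRG 100 µM with 0.1% NP-40, 16 h, OD 570/630 nm. Negative control DMSO 1%.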
# Trypanosoma cruzi [4] = assay: Growth inhibition of Trypanosoma cruzi Tulahuen amastigote forms infected in human THP1 cells at 100 uM after 48 hrs relative to control; assay type: functional; conditions: THP-1, 48 h, read-out: GI
# In short: (§3)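 PMA-differentiated THP-1 macrophages (4.0 × 10^4 cells/well, 100 ng/ml, 72 h) infected with trypomastigotes at 2:1 parasite/cell overnight at 37 °C. Washed, then 24 h more for amastigote transformation. Compounds added in triplicate for 48 h at 37 °C, 5% CO2. Read-out: CPRG 100 µM with 0.1% NP-40 for 16 h, OD 570/630 nm. Negative control DMSO 1%.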
# Trypanosoma cruzi [5] = assay: Trypanocidal activity against Trypanosoma cruzi Tulahuen amastigote forms infected in human THP1 cells after 48 hrs; assay type: functional, cell-based; conditions: THP-1, 48 h; in short: as §3
# Trypanosoma cruzi [6] = assay: Trypanocidal activity against Trypanosoma cruzi Tulahuen trypomastigote forms at 3.9 to 250 uM after 72 hrs by MTT assay; assay type: functional
# In short: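 Culture-derived Tulahuen trypomastigotes raised from infected L929 cells, 1.5 × 10^6 parasites/well. Compounds serially diluted from 250 to 3.9 µM, incubated 72 h at 37 °C, 5% CO2. Viability by MTT, OD 540 nm after dissolving formazan in DMSO. Negative control DMSO 1%.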
# Leishmania amazonensis [7] = assay: Antileishmanial activity against Leishmania amazonensis MHOM/BR/77/LTB0016 amastigote forms expressing beta-galactosidase infected in human THP1 cells after 48 hrs; assay type: functional, cell-based; conditions: MHOM/BR/77/LTB0016, THP-1, 48 h; in short: as §2
# Trypanosoma cruzi [8] = assay: Growth inhibition of Trypanosoma cruzi Tulahuen amastigote forms infected in human THP1 cells at 100 uM using compound after 1 week storage measured after 48 hrs; assay type: functional, cell-based
# [9] = Chemical stability in DMSO after 1 week by mass spectrometric analysis; assay type: physicochemical; conditions: 168 h
# [10] = Selectivity index, ratio of CC50 for human THP1 cells to IC50 for Leishmania amazonensis MHOM/BR/77/LTB0016 amastigote forms expressing beta-galactosidase infected in human THP1 cells; assay type: toxicity, cell-based; conditions: read-out: Ratio CC50/IC50; in short: as §1
# Leishmania infantum = assay: Growth inhibition of Leishmania infantum MHOM/BR/74/PP75 amastigote forms expressing beta-galactosidase infected in human THP1 cells at 50 uM after 48 hrs relative to control; assay type: functional; conditions: MHOM/BR/74/PP75, THP-1, 48 h, read-out: GI; in short: as §2
# Trypanothione reductase = Trypanothione reductase (Trypanosoma cruzi, UniProt P28593); assay: Inhibition of Trypanosoma cruzi trypanothione reductase expressed in Escherichia coli BL21(DE3) using T(S)2 as substrate incubated for 30 mins in presence of NADPH measured for 30 mins
# In short: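 Enzyme purified by affinity chromatography. Then T(S)2 1 µM and compound in DMSO added, 30 min at 27 °C, followed by further DTNB. A412 followed for 30 min. Negative control DMSO 1%.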
# Leishmania amazonensis [11] = assay: Growth inhibition of Leishmania amazonensis MHOM/BR/77/LTB0016 amastigote forms expressing beta-galactosidase infected in human THP1 cells at 2 uM after 48 hrs relative to control; assay type: functional; conditions: MHOM/BR/77/LTB0016, THP-1, 48 h, read-out: GI; in short: as §2
# Trypanosoma cruzi [12] = assay: Antitrypanosomal activity against Trypanosoma cruzi trypomastigote forms; assay type: functional
# Trypanosoma cruzi [13] = assay: Growth inhibition of Trypanosoma cruzi Tulahuen amastigote forms infected in human THP1 cells at 20 uM after 48 hrs relative to control; assay type: functional; conditions: THP-1, 48 h, read-out: GI; in short: as §3
# Trypanothione reductase, sequence (P28593 whole entry): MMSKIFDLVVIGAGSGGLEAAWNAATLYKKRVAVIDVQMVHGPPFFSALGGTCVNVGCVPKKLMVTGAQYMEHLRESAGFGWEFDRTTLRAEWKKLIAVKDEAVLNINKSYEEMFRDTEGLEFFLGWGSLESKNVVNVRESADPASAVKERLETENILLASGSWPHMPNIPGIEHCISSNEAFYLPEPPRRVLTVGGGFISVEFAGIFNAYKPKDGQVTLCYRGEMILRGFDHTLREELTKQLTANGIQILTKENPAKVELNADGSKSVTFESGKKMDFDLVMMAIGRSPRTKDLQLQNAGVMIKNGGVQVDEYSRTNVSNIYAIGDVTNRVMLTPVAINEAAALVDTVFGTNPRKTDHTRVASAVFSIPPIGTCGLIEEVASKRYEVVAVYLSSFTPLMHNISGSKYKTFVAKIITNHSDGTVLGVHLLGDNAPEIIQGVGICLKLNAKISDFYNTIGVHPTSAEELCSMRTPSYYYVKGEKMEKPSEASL
IC50 (Leishmania amazonensis [7]),Compound,CC50 at 72 h [1],inhibition of growth at 100 µM (Trypanosoma cruzi [4]),IC50 (Trypanosoma cruzi [5]),Activity (Trypanosoma cruzi [6]),inhibition of growth at 100 µM (Leishmania amazonensis [3]),further results
> 100 µM,O=[N+]([O-])c1ccc(-c2cc(CO)on2)cc1,–,12.2%,> 100 µM,inactive,4.98%,–
5.08 µM,ClCc1ccc(-c2cc(-c3ccc4c(c3)OCO4)no2)cc1,182 µM,95.8%,1.13 µM,inactive,57.7%,selectivity ratio [10]: 35.8; inhibition of growth at 50 µM (Leishmania infantum): 9.01%; IC50 (Trypanothione reductase): > 100 µM; selectivity ratio [2]: 161
> 100 µM,"c1ccc(-c2cc(-c3ccccc3)on2)cc1 [3,5-DIPHENYLISOXAZOLE]",–,29.4%,> 100 µM,inactive,6.03%,–
> 100 µM,CC(=O)OC[C@H]1O[C@H](OCc2cc(-c3ccccc3)no2)[C@H](OC(C)=O)[C@@H](OC(C)=O)[C@@H]1OC(C)=O,–,1.16%,> 100 µM,inactive,2.06%,–
> 100 µM,Cc1ccc(-c2cc(-c3ccc4c(c3)OCO4)no2)cc1,81.3 µM,81.7%,1.74 µM,inactive,28.1%,IC50 (Trypanothione reductase): > 100 µM; selectivity ratio [2]: 46.7
> 100 µM,OC[C@H]1O[C@H](OCc2cc(-c3ccccc3)no2)[C@H](O)[C@@H](O)[C@@H]1O,–,7.3%,> 100 µM,inactive,4.57%,–
> 100 µM,OCc1cc(-c2ccc(F)cc2)no1,–,8.27%,> 100 µM,inactive,3.35%,–
0.14 µM,C[C@@H]1[C@H](O)[C@@H](C)/C=C/C=C/C=C/C=C/C=C/C=C/C=C/[C@H](O[C@@H]2O[C@H](C)[C@@H](O)[C@H](N)[C@@H]2O)C[C@@H]2O[C@](O)(C[C@@H](O)C[C@@H](O)[C@H](O)CC[C@@H](O)C[C@@H](O)CC(=O)O[C@H]1C)C[C@H](O)[C@H]2C(=O)O [AMPHOTERICIN B],27.9 µM,–,–,–,–,selectivity ratio [10]: 199; inhibition of growth at 2 µM (Leishmania amazonensis [11]): 81.6%
> 100 µM,CC(=O)OC[C@H]1O[C@H](OCc2cc(-c3ccc4c(c3)OCO4)no2)[C@H](OC(C)=O)[C@@H](OC(C)=O)[C@@H]1OC(C)=O,–,3.15%,> 100 µM,inactive,2.05%,–
> 100 µM,OC[C@H]1O[C@H](OCc2cc(-c3ccc4c(c3)OCO4)no2)[C@H](O)[C@@H](O)[C@@H]1O,–,2.93%,> 100 µM,inactive,3.82%,–

# Continued, compound first:
Compound,IC50 (Leishmania amazonensis [7]),CC50 at 72 h [1],inhibition of growth at 100 µM (Trypanosoma cruzi [4]),IC50 (Trypanosoma cruzi [5]),Activity (Trypanosoma cruzi [6]),inhibition of growth at 100 µM (Leishmania amazonensis [3]),further results
c1ccc(-c2cc(-c3ccc4c(c3)OCO4)no2)cc1,–,> 500 µM,64.8%,23 µM,inactive,–,selectivity ratio [2]: > 21.7; growth inhibition (GI) (Leishmania amazonensis [3]): inactive
COc1ccc(-c2cc(CO)on2)cc1,–,–,9.32%,> 100 µM,inactive,–,–
COc1ccc(-c2cc(CN=[N+]=[N-])on2)cc1,–,< 15.6 µM,60.4%,–,inactive,–,growth inhibition (GI) (Trypanosoma cruzi [8]): inactive; Stability [9]: Unstable
O=C(O)c1cc(-c2ccccc2)no1,–,–,0%,–,inactive,–,–
OCc1ccc(-c2cc(-c3ccc(F)cc3)no2)cc1,–,–,10.6%,> 100 µM,inactive,–,–
COc1ccc(-c2cc(-c3ccc(CO)cc3)on2)cc1OC,–,–,14.2%,> 100 µM,inactive,–,–
OCc1ccc(-c2cc(-c3ccc4c(c3)OCO4)no2)cc1,–,70.2 µM,65%,5.26 µM,inactive,0%,IC50 (Trypanothione reductase): > 100 µM; selectivity ratio [2]: 13.3
CC(C)(C)OC(=O)Nc1ccc(-c2cc(-c3ccccc3)no2)cc1,–,–,0%,–,inactive,–,–
Nc1ccc(-c2cc(-c3ccccc3)no2)cc1,–,407 µM,73%,90.4 µM,inactive,–,selectivity ratio [2]: 4.5
OCc1ccc(-c2cc(-c3ccccc3)no2)cc1,–,–,7.01%,> 100 µM,inactive,–,–
OCc1cc(-c2ccc3c(c2)OCO3)no1,–,–,1.95%,> 100 µM,inactive,–,–
OCc1cc(-c2ccccc2)no1,–,–,7.57%,> 100 µM,inactive,–,–
CC(=O)Nc1ccc(-c2cc(-c3ccccc3)no2)cc1,–,–,0%,–,inactive,–,–
O=[N+]([O-])c1ccc(-c2cc(-c3ccc(CO)cc3)on2)cc1,–,–,15.9%,> 100 µM,inactive,–,–
COc1ccc([C@H]2O[C@@H](c3ccc(OC)c(OC)c3)[C@@H](C)[C@@H]2C)cc1OC,–,–,–,–,–,–,IC50 (Trypanosoma cruzi [12]): 2.3 µM
COc1ccc(-c2cc(CO)on2)cc1OC,–,–,0%,–,inactive,–,–
COc1ccc(-c2cc(-c3ccc(CO)cc3)on2)cc1,–,–,5.77%,> 100 µM,inactive,–,–
COc1cc([C@@H]2O[C@@H](c3cc(OC)c(OC)c(OC)c3)[C@H](C)[C@H]2C)cc(OC)c1OC [GRANDISIN],–,–,–,–,–,–,IC50 (Trypanosoma cruzi [12]): 3.7 µM
CC(=O)OCc1ccc(-c2cc(-c3ccc4c(c3)OCO4)no2)cc1,> 100 µM,> 500 µM,47.6%,23.2 µM,inactive,15.7%,selectivity ratio [2]: > 21.5
O=C(Cn1ccnc1[N+](=O)[O-])NCc1ccccc1 [BENZNIDAZOLE],–,> 500 µM,–,–,–,–,inhibition of growth at 20 µM (Trypanosoma cruzi [13]): 85.9%; selectivity ratio [2]: > 49.1
